The source made the active and inactive calls. No cut-off for these calls is given here.
Tests used:
[1] = target: T1, Estrogen receptor (Homo sapiens) (UniProt P03372); assay: Agonist activity at ER in human MCF7:WS8 cells assessed as increase in pS2 gene expression at 10^-6 M after 48 hrs by RT-PCR analysis; assay type: cell-based
T1 sequence (whole entry): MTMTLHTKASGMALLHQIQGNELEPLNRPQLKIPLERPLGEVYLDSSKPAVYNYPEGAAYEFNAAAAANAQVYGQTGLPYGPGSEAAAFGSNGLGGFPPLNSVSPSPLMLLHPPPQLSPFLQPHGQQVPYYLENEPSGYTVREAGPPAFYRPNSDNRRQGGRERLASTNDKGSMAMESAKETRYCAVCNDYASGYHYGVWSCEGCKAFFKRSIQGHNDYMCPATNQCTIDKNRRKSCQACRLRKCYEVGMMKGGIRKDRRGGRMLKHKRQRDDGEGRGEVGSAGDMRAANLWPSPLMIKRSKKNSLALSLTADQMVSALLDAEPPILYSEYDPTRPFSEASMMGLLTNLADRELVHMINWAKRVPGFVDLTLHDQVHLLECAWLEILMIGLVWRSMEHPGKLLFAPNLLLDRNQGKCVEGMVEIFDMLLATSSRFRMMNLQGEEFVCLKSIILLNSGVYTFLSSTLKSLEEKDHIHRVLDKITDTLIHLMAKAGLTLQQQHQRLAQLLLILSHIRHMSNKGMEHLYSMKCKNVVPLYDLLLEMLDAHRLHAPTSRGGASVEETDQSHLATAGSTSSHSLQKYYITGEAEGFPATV
How it was run: (§1)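 After 3 days estrogen starvation, MCF-7:WS8 cells were seeded at 300 000 cells/well and treated for 48 h, then harvested in Trizol. pS2, GREB1 and PgR mRNA measured by real-time PCR with primers checked by single-peak dissociation curves.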

[2] = target: T1, Estrogen receptor (Homo sapiens); assay: Agonist activity at ER in human MCF7:WS8 cells assessed as increase in cell growth by measuring DNA level at 10^-6 M after 7 days by fluorescence analysis; assay type: cell-based
How it was run: (§2)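 MCF-7:WS8 cells kept 3 days in phenol red-free RPMI 1640 with 10% charcoal-stripped serum, then seeded at 10 000 cells/well. Next day treated with serial dilutions (10–12 to 10–6 M) or single therapeutic-level concentrations in estrogen-free medium. Medium changed every 2 days, 7 days total, triplicate points.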

[3] = target: T1, Estrogen receptor (Homo sapiens); assay: Agonist activity at ER in human MCF7:WS8 cells assessed as increase in PgR gene expression at 10^-6 M after 48 hrs by RT-PCR analysis; assay type: cell-based; how it was run: as §1
[4] = target: T1, Estrogen receptor (Homo sapiens); assay: Agonist activity at ER in human MCF7:WS8 cells assessed as increase in GREB1 gene expression at 10^-6 M after 48 hrs by RT-PCR analysis; assay type: cell-based; how it was run: as §1
[5] = target: T1, Estrogen receptor (Homo sapiens); assay: Antagonist activity at ER in human MCF7:WS8 cells assessed as inhibition of estradiol-induced cell growth by measuring DNA level after 7 days treated at highesy drug concentration by fluorescence analysis; assay type: cell-based
[6] = target: T1, Estrogen receptor (Homo sapiens); assay: Agonist activity at ER in human MCF7:WS8 cells assessed as cell growth by measuring DNA level at 0.56 X 10^-9 M after 7 days by fluorescence analysis; assay type: cell-based; how it was run: as §2
[7] = target: T1, Estrogen receptor (Homo sapiens); assay: Antagonist activity at ER in human MCF7:WS8 cells assessed as inhibition of estradiol-induced cell growth by measuring DNA level at 10^-6 M after 7 days by fluorescence analysis; assay type: cell-based
[8] = Effect on ER-alpha protein level in human MCF7:WS8 cells at 1 nM after 24 hrs by Western blot analysis; assay type: functional
How it was run: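 Cells estrogen-starved 3 days in phenol red-free RPMI 1640, 3 million seeded per 10 cm dish, treated 24 h. Lysates (20 μg protein by BCA) run on 4–12% Bis-Tris gels, blotted to nitrocellulose, probed with rabbit anti-ERα and anti-β-actin, detected by ECL. Densitometry normalized to β-actin, background subtracted, vehicle = 100%. Three independent experiments.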

[9] = target: T1, Estrogen receptor (Homo sapiens); assay: Agonist activity at ER in human MCF7:WS8 cells assessed as cell growth by measuring DNA level at 1.17 X 10^-9 M after 7 days by fluorescence analysis; assay type: cell-based; how it was run: as §2
[10] = target: T1, Estrogen receptor (Homo sapiens); assay: Antagonist activity at ER in human MCF7:WS8 cells assessed as inhibition of estradiol-induced cell growth by measuring DNA level after 7 days by fluorescence analysis; assay type: cell-based; details: concentration not given here

Compound | Activity [1] | Activity [2] | Activity [3] | Activity [4] | inhibition [5] [%] | Activity [6] | inhibition [7] [%] | Activity [8] [%] | Activity [9] | inhibition [10] [%]
COc1ccc(C2=C(c3ccccc3)CCCc3cc(O)ccc32)cc1 | Active | Active | Active | Active | 20 |  |  |  |  | 
CCOc1ccc2c(c1)CCCC(c1ccccc1)=C2c1ccc(O)cc1 | Active | Active | Active | Active | 20 |  |  |  |  | 
CN(C)CCOc1ccc2c(c1)CCCC(c1ccccc1)=C2c1ccc(O)cc1 | Active | Active | Active | Active | 20 | inactive |  |  |  | 
CCOc1ccc(C2=C(c3ccccc3)CCCc3cc(O)ccc32)cc1 | Active | Active | Active | Active | 20 |  | 20 |  |  | 
CCC(=C(c1ccc(O)cc1)c1ccc(O)cc1)c1ccc(O)cc1 | Active |  | Active | Active | 20 |  |  |  |  | 
C[C@]12CC[C@@H]3c4ccc(O)cc4CC[C@H]3[C@@H]1CC[C@@H]2O [ESTRADIOL] |  |  |  |  |  |  |  | 60 |  | 
COc1ccc2c(c1)CCCC(c1ccccc1)=C2c1ccc(O)cc1 | Active | Active | Active | Active | 20 |  |  |  |  | 
CCC(=C(c1ccc(O)cc1)c1ccc(O)cc1)c1ccccc1 | Active | Active | Active | Active | 20 |  |  |  |  | 
CNCCOc1ccc2c(c1)CCCC(c1ccccc1)=C2c1ccc(O)cc1 | Active |  | Active | Active | 10 |  |  |  | inactive | 10

From ChEMBL document CHEMBL3286188 (J Med Chem, 2014)
